Shown are actives, neighbours in structure and some others; about 4.5% of the full set was active somewhere.
CHO parental Ca: counter-screen: ATP calcium response change in parental CHO cells; parental CHO-K1, ATP-induced calcium, Fluo-8 fluorescence; AID 463079; inhibition, % at 5.6 µM; 0.63% of 330,000 active;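 active = inhibition above that plate's mean sample inhibition plus 3 SD, cut at about 26% in these data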;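 note: 0% = ATP-challenged DMSO wells and 100% = DMSO wells without ATP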
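test system = CHO parental line | reagent = ATP stimulus | measured by = intracellular calcium via Fluo-8 no-wash fluorescent dye | control set = ATP and no-ATP DMSO wells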
OX1R antag-1: antagonists of human orexin 1 receptor (OX1R) | OX1R-expressing cells, FRET antagonist read-out | inhibition, % at 6.6 µM | 1.8% of 330,000 active | AID 485270; in the data active = inhibition mostly above about 38%, no sharp cut-off; inactive = mostly below about 40%;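 note: 0% = agonist challenge alone and 100% = reference antagonist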
Target sequence (O43613 whole entry, looked up): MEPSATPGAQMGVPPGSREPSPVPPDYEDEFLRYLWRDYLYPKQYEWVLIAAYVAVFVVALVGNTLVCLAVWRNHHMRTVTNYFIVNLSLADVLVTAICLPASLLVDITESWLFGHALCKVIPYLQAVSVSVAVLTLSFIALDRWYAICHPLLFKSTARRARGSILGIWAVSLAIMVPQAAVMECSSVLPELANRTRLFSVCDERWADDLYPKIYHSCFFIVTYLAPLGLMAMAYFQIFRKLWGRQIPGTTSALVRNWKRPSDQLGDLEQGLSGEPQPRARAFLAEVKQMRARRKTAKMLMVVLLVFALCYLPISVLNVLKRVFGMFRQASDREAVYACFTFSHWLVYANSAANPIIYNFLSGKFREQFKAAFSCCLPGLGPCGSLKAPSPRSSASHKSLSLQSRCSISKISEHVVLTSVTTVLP
TAAR1 antagonist: antagonists of human TAAR1. Q96RJ0. CHO RD-HGA16 TAAR1, Fluo-8 calcium fluorescence, antagonist. inhibition, % at 3 µM. 1.5% of 360,000 active;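 active = inhibition above a per-plate cutoff, the mean inhibition of test compounds on that plate plus 3 SD, cut at about 49% in these data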;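 note: 0% = DMSO plus EC80 beta-PEA response and 100% = DMSO alone without agonist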
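Test system: RD-HGA16 CHO cells with stable hTAAR1 and Gα16 / Probe or stimulus: EC80 β-phenethylamine stimulus / Times: seeding 17-24 h prior, 75-min 37 °C, 30-min RT dye loading / Detection: Fluo-8 calcium-sensitive fluorescence / Read-out basis: % inhibition scaled between DMSO and EC80 PEA controls / Repeats: singlicate, one well per test compound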
OX1R antag-2: human HCRTR1 antagonism. CHO/OX1R cells, Fluo-8 calcium fluorescence, orexin A. inhibition, % at 5 µM. 0.43% of 330,000 active. AID 434989;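 active = inhibition above its plate's threshold, mean inhibition of all tested compounds on the plate plus 3 SD, cut at about 37% in these data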;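 note: 0% = orexin A challenge wells and 100% = SB-334867-A antagonist wells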
TAAR1 ag: agonists of human TAAR1; AID 624467; CHO RD-HGA16 TAAR1, Fluo-8 calcium fluorescence; vehicle wells 0%, saturating PEA agonist 100%; Q96RJ0; activation, % at 3 µM; 0.99% of 360,000 active;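 active = activation above the mean activation of all test compounds in the run plus 3 SD, cut at about 38% in these data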
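Test system: RD-HGA16 (CHO) cells co-expressing Gα16 and hTAAR1 | Doses: Single dose, 3 µM | Schedule: 17-24 h seeding, 75 min 37 °C dye, 30 min RT | Evaluation: % activation from peak over basal fluorescence ratio, DMSO-to-PEA scaled | Technique: Kinetic Fluo-8 calcium fluorescence | Benchmarks: Low control DMSO, high control PEA (EC100)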
GPR7 antag: blocks human GPR7 receptor signaling | AID 1861 | GPR7-expressing cells, fluorescence antagonist assay | P48145 | 1.1% of 290,000 active | inhibition, % at 4.4 µM; in the data active = inhibition above about 16%, passing the limit was not always enough;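 note: cells stimulated with the agonist NPW; 0% = agonist with vehicle and 100% = vehicle without agonist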
TAAR1 nonsel count: counter-screen for TAAR1 antagonists: nonselective antagonists | shares compounds with TAAR1 antagonist | counterscreen cell line, calcium fluorescence, antagonist mode | inhibition, % at 3 µM | 77% of 2,400 active; in the data active = inhibition above about 22%;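 note: CHO-Ga16 host cells stimulated with ATP at an EC80 level; 0% = agonist EC80 plus vehicle and 100% = vehicle without agonist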
TAAR1 ant conf: confirmation of human TAAR1 antagonists; shares compounds with TAAR1 antagonist; TAAR1-expressing cells, fluorescence antagonist read-out; inhibition, % at 3 µM; 40% of 2,400 active; in the data active = inhibition above about 49%;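 note: CHO-Ga16 host cells challenged with agonist PEA near its EC80; 0% = agonist at EC80 plus vehicle and 100% = vehicle with no agonist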
Ga16 nonsel ag: nonselective Ga16 agonist in TAAR1 antagonist counter-screen; shares compounds with TAAR1 antagonist; Ga16-expressing cells, calcium fluorescence, agonist counterscreen; activation, % at 3 µM; 18% of 2,400 active; in the data active = activation above about 12%;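 note: 0% = vehicle wells and 100% = saturating stimulus response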
TAAR1 ag counter: TAAR1 agonism, antagonist counter-screen; shares compounds with TAAR1 antagonist; hTAAR1 cell line, fluorescence activation, agonist mode; activation, % at 3 µM; 2% of 2,400 active; AID 651955; in the data active = activation above about 37%;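 note: CHO cells stably expressing TAAR1 with calcium dye readout; 0% = DMSO vehicle and 100% = full agonist response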
Numbers without * were called inactive; nt = no result given.

SMILES	CHO parental Ca	OX1R antag-1	TAAR1 antagonist	OX1R antag-2	TAAR1 ag	GPR7 antag	TAAR1 nonsel count	TAAR1 ant conf	Ga16 nonsel ag	TAAR1 ag counter
O=C(Nc1ccc(OCCO)cc1)c1csc([C@@H]2O[C@H](CO)[C@H](O)[C@H](O)[C@H]2O)n1	nt	nt	-17	nt	3	nt	nt	nt	nt	nt
O=C(NCc1cccnc1)[C@@H]1CC=C[C@@H]2CCN(Cc3ccc(Cl)c(Cl)c3)C(=O)[C@@H]21	-16	28	13	-19	2	nt	nt	nt	nt	nt
O=C(Nc1ccc([N+](=O)[O-])cc1NC(=O)c1ccccc1)c1ccccc1	nt	nt	57*	nt	6	nt	32*	43	7	7
COc1nc(N/N=C/c2ccc(-c3ccccc3[N+](=O)[O-])o2)nc(N2CCOCC2)n1	-7	30	64*	-14	16	-2	21	39	12*	11
COc1ccccc1NC(=O)c1ccc(NC(=O)COC(=O)c2ccc(O)cc2)cc1	-5	3	65*	-13	18	nt	25*	41	10	10
Cc1ccc(-c2nn(-c3cccc(F)c3)cc2CNCc2cccnc2)o1	-15	14	66*	-26	9	-9	31*	43	7	11
O=C(Nc1nccs1)c1cn(-c2ccccc2)nc1-c1ccccc1	-18	44	72*	-24	7	19*	12	38	3	2
CCNC(=O)C(=O)NCC1CCCN1S(=O)(=O)c1cccs1 (stereo not drawn)	-5	7	10	-12	0	nt	nt	nt	nt	nt
CC(NC(=O)C(=O)N1CCCCC1)C(c1cccs1)N1CCN(Cc2ccccc2)CC1 (stereo not drawn)	-6	19	1	-2	2	-3	nt	nt	nt	nt
CCc1ccc(-n2c(C)cc(/C=N/NC(=O)OC)c2C)cc1	-16	3	-13	-17	-1	2	nt	nt	nt	nt
Cc1cc(C)cc(N2C(=O)CC(c3ccccc3)CC2=O)c1	-13	-1	13	2	3	nt	nt	nt	nt	nt
CCOc1ccc(CN(CC)C(=O)c2ccc3c(c2)[nH]c(=O)c(=O)n3CC)cc1OC	-17	-4	-8	-16	0	-3	nt	nt	nt	nt
CCOC(=O)c1ccc(NC(=O)CN(C)S(=O)(=O)c2ccc(Br)s2)cc1	-11	13	85*	-15	12	4	38*	48	9	6
CC(C)(C)OC(=O)NCCCCCNC(=O)c1[nH]cnc1C(=O)Nc1ccccc1	-15	10	57*	-9	13	nt	19	31	6	10
CC(=O)Nc1ccc(C(=O)NC2CCSc3ccccc32)cc1 (stereo not drawn)	-4	26	-1	-6	1	-7	nt	nt	nt	nt
Cc1noc(C)c1C(=O)Nc1nc(-c2ccc([N+](=O)[O-])cc2)cs1	4	18	57*	-12	8	-15	37*	47	10	6
C(=N\Nc1nc(Nc2ccccc2)nc(Nc2ccccc2)n1)/c1cccnc1	-17	30	57*	-22	9	-1	25*	46	5	1
CCOC(=O)C1=C(COC(=O)/C=C/c2ccc(O)c(OC)c2)NC(=O)NC1C (stereo not drawn)	-14	5	62*	-1	26	nt	28*	51*	13*	20
CCCCNc1c(-c2ccc(OC)c(SC(C)CC)c2)nc2ccc(C)cn12 (stereo not drawn)	94*	60*	91*	87*	19	nt	46*	58*	8	9
CC(C)(C)NC(=O)CCN(/N=C/c1ccccc1O)C1=NS(=O)(=O)c2ccccc21	-20	2	59*	-19	19	-14	25*	44	12*	11
CCOc1cc2c(cc1OC)C(c1cccc([N+](=O)[O-])c1)NCC2 (stereo not drawn)	-23	19	106*	-16	0	-3	4	7	3	6
Cc1cccc(C)c1NC1=NC2(CCCCC2)N=C(N)N1	0	11	-11	12	4	-8	nt	nt	nt	nt
CCc1ccc(C(C(=O)NCc2ccc(OC)cc2)N(CCOC)C(=O)Cc2cccs2)cc1 (stereo not drawn)	-14	8	73*	-17	19	-6	29*	53*	9	8
COCCN1Cc2cc(C(=O)OC)c3c(c2C1=O)c1cc(F)ccc1n3C(=O)c1ccccc1	nt	nt	74*	nt	13	nt	32*	49*	8	7
COc1cccc(NC(=O)CN(C)C(=O)c2cc(-c3cccc(Br)c3)nc3ccccc23)c1	11	18	79*	-13	10	nt	39*	47	7	4
SMILES	CHO parental Ca	OX1R antag-1	TAAR1 antagonist	OX1R antag-2	TAAR1 ag	GPR7 antag	TAAR1 nonsel count	TAAR1 ant conf	Ga16 nonsel ag	TAAR1 ag counter
CCCCCCCCCCCCCC(=O)NO	nt	nt	-12	nt	2	nt	nt	nt	nt	nt
COc1ccc2c(c1)c(CCN1C(=O)c3ccccc3C1=O)cn2C(=O)c1ccco1	-19	-1	57*	-20	5	-17	12	32	2	4
CCc1nnc(NS(=O)(=O)c2ccc(NC(=S)NC(=O)/C=C/c3ccccc3)cc2)s1	-18	15	13	-16	-1	1	nt	nt	nt	nt
O=C1CC(NCc2ccccc2)C(=O)N1c1ccc(F)cc1 (stereo not drawn)	nt	nt	-17	nt	7	-6	nt	nt	nt	nt
COC(=O)C1=C(C)N(C)C(=NCc2cc(OC)c(OC)c(OC)c2)NC1c1ccc(C(F)(F)F)cc1 (stereo not drawn)	nt	nt	-25	nt	3	nt	nt	nt	nt	nt
Cc1ccc(Cn2c(=N)c(C(=O)NCc3ccco3)cc3c(=O)n4ccccc4nc32)cc1	-14	29	7	-14	0	-2	nt	nt	nt	nt
COc1ccccc1NC(=O)C(=O)N1CCCC1	12	-2	15	-19	0	-13	nt	nt	nt	nt
Cc1cc(C)n(-c2ccc(C(=O)OCC(=O)NC(c3ccccc3)c3ccccc3)cc2)n1	4	11	66*	-19	13	1	27*	52*	7	19
CCOC(=O)C1C(=O)C=C(c2ccccc2)CC1c1ccccc1 (stereo not drawn)	nt	nt	59*	nt	4	nt	30*	40	3	1
Cc1ccc(C)c(-n2ccnc2SCC(=O)c2c(N)n(C3CC3)c(=O)[nH]c2=O)c1	-15	8	-20	-5	14	nt	nt	nt	nt	nt

High-throughput results (PubChem)
